Unmarked numbers belong to inactive results. Results filed as inconclusive are left out. Activity calls are given as the source filed them.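 How the source made its calls, unless noted: active means viability at or below 27.92% in each of two runs, the all-compound median minus 4 SD; inconclusive means no clear call, values can overlap the other calls; inactive means the rest.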
Key:
[1] = OD615 S. cerevisiae growth inhibition, permissive medium, pilot counter-assay, permissive growth control for S. cerevisiae lifespan shortening project (AID 705;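 active means growth inhibition above 25% in both replicates, a cutoff set 3 SD above the mean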); conditions: OD615, 24 h, at 10 µM, hits give high values
Procedure, shortened: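 Test system: Saccharomyces cerevisiae strain carrying genetically modified DeaD replicative-lifespan system; buffer or medium: SC raffinose/galactose permissive medium; dosing: one dose 10 µM, DMSO 0.25% final; times: 24 h exposure, 30 °C; measured by: OD at 615 nm; read-out basis: growth inhibition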

[2] = Restrictive medium S. cerevisiae growth inhibition, OD615, pilot screen of yeast lifespan reduction project, restrictive growth control (AID 706;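 active means growth inhibition above a set limit, 3 SD over mean compound inhibition, in both replicates, cut at about 43% in these data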;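 further: modified DeaD lifespan yeast strain shifted to restrictive glucose medium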); conditions: OD615, 48 h, at 10 µM, hits give high values
Procedure, shortened: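 material = engineered S. cerevisiae DeaD strain | buffer or medium = glucose-based CSMM-D restrictive medium | dosing = one concentration, 10 µM final, 0.25% DMSO | schedule = 4 h pre-growth plus 48 h compound exposure, 30 °C | detection = OD615 absorbance reading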

[3] = viability gain of MRP-1-high H69AR cells under doxorubicin, pilot screen, MRP-1 activator project, CellTiter-Glo, duplicate (AID 807;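 active means viability increase at or above a cutoff of the median across tested compounds plus 3 SD, cut at about 8.5% in these data, passing the limit was not always enough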;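 further: compound pretreatment 18-22 h then 72 h combined with doxorubicin; 0% = doxorubicin alone and 100% = vehicle without doxorubicin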); conditions: H69AR viability with doxorubicin, CellTiter-Glo luminescence; at 10 µM; hits give high values
[4] = growth suppression of beta-catenin knockout HCT116, pilot screen, human colon tumor cells (AID 823;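 active means cell viability at or below a set limit in both duplicate runs, the limit being the all-compound median minus 4 SD, cut at about 23% in these data, passing the limit was not always enough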;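 further: 0% = wells killed by 20 µM Hyamine and 100% = untreated DMSO cell wells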); conditions: CellTiter-Glo, 60 h, at 10 µM, hits give low values
[5] = growth suppression of PTEN-deleted HCT116, pilot screen, cell-based, HCT116 clonal line, CellTiter-Glo (AID 824); conditions: 60 h, at 10 µM, hits give low values;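 further: 0% = 20 µM Hyamine control and 100% = vehicle cell control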
[6] = inhibitors of the yeast RAM network, pilot screen, dse1pr::URA3 reporter, 5-FOA selection (AID 869;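 active means inhibition over a set limit, the all-compound mean plus 3 SD, in both replicate runs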;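 further: 0% = DMSO wells with no growth and 100% = 10 µM 1-NA-PP1 with full growth; RAM network block rescues cells from 5-FOA so hits raise OD615 growth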); conditions: S. cerevisiae dse1pr::URA3 5-FOA growth, OD615, 2 d; at 10 µM; hits give high values; strain carries analog-sensitive mutant Cbk1 kinase
[7] = RAM signaling pathway blockade in yeast – S. cerevisiae, Pdr1DBD-CYC8 efflux-inhibited sensitized strain, primary screen (AID 1298;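 active means RAM network inhibition above 8.4% in each of two replicates, 3 SD over the compound average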;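 further: 0% = DMSO untreated cells without growth and 100% = 10 µM 1-NA-PP1 full growth; higher means more yeast growth rescued from 5-FOA killing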); conditions: S. cerevisiae cbk1-as DSE1-URA3 strain, 5-FOA growth OD615, 2 d; at 50 µM; hits give high values

Structure (SMILES) | growth inhibition [1] [%] | growth inhibition [2] [%] | viability increase [3] [%] | viability [4] | viability [5] | inhibition [6] [%] | RAM network inhibition [7] [%]
COC(=O)c1[nH]c2cc(OC)ccc2c1NC(=O)c1ccc2c(c1)OCO2 | -9.79 | -13.4 | -3.43 | 79.6% | 81.2% | 1.74 | 1.04
COCCNC(=O)CS(=O)Cc1nc(-c2ccc(OC)cc2)oc1C (stereo not given) | -9.42 | -4.61 | 0.42 | 103% | 95.2% | 1.11 | 0.85
Cc1cc(C)cc(OCC(=O)Nc2cccc(-c3nc4ncccc4o3)c2)c1 | -7.77 | -1.93 | -1.93 | 65.4% | 59.7% | 3.17 | 6.74
COC(=O)c1ccccc1NC(=O)C1CCCN(c2nnc(-n3cccc3)s2)C1 (stereo not given) | -1.67 | 4.77 | -2.28 | 86.2% | 82.2% | 1.65 | 8.61
Cc1cccc(NC(=O)CSc2nnc(-c3ccccc3)n2N)c1C | -9.02 | -15.1 | -2.08 | 94.4% | 90.2% | 1.85 | 0.16
COc1ccc2cc3c(N)nn(C(=O)Cc4ccccc4OC)c3nc2c1 | 10.1 | 17.7 | -8.54 | 2.78% (active) | 5.52% (active) | 0.65 | 2.84
COC(=O)c1ccc(NC(=O)c2cnc3scc(C)n3c2=O)cc1 | -9.29 | -13.3 | 1.67 | 101% | 95.8% | 0.345 | 2.36
Cc1ccc(N(CC(=O)NC2CCC(C)CC2)S(=O)(=O)c2cccnc2)cc1 (stereo not given) | 4.48 | 8.91 | 0.07 | 98.3% | 98.1% | 1.15 | -1.86
Cc1nc(Nc2nc3ccccc3o2)nc2c1CCC2 | 9.76 | 16.7 | -1.82 | 77.7% | 76% | 0.225 | -0.26
CN(Cc1ccccc1)C(=O)COC(=O)c1ccc2c(c1)OCO2 | -6.52 | -18.6 | 0.42 | 101% | 104% | 0.11 | 0.88
COc1ccc(C2N(c3ccc(Cl)cc3)C(=O)C3CCCN32)cc1 (stereo not given) | 1.46 | 0.035 | 0.55 | 101% | 99.9% | 0.915 | 0.88
CCCOC(=O)c1cccc(NC(=O)C(C)(C)C)c1 | -17.4 | -14.3 | 0.9 | 98.7% | 98.8% | -0.725 | 1.87
COc1ccc(NC(=O)Nc2nnc(N3CCCCC3C)s2)cc1OC (stereo not given) | -5.21 | -10.4 | -1.91 | 99.2% | 97.4% | 2.48 | 3.85
COc1cccc(C(=O)Nc2ccc3nc(N4CCOCC4)cc(C)c3c2)c1 | -7.63 | 0.38 | -6.58 | 95.7% | 85.9% | 0.845 | 2.45
CCOCCCNC(=O)c1cc2c(=O)n3cccc(C)c3nc2n1C | -19.1 | -15.2 | -5.27 | 19% (active) | 24.4% (active) | 2.11 | 2.32
O=C(C1CCCN(S(=O)(=O)c2cccc3cccnc23)C1)N1CCN(c2ccccc2F)CC1 (stereo not given) | -5.55 | 7.3 | -0.18 | 73.2% | 76.5% | -0.265 | 2.98
O=S(=O)(NC1CCCCC1)c1cccc(-c2nnc(-c3ccccc3)o2)c1 | -12.2 | -20.6 | 0.12 | 88.7% | 81.2% | 0.285 | 3.44
NC(=O)C1CCN(C(=O)C2CCN(S(=O)(=O)c3ccccc3)CC2)CC1 | -2.18 | 12.3 | -1.4 | 102% | 105% | 1.06 | 0.84

Structure (SMILES) | growth inhibition [1] [%] | growth inhibition [2] [%] | viability increase [3] [%] | viability [4] | viability [5] | inhibition [6] [%] | RAM network inhibition [7] [%]
COc1cccc(CNC(=O)CN(c2cc(C)cc(C)c2)S(=O)(=O)c2c(C)noc2C)c1 | -6.25 | -3.9 | -2.41 | 90.3% | 90.4% | 1.34 | 7.12
CC1CCCN(C(=O)CNC(=O)Cn2ccc3ccccc3c2=O)C1 (stereo not given) | -10.8 | -1.01 | -1.73 | 99.5% | 94.5% | 2.08 | 2.25
N#CCCN1CCN(S(=O)(=O)c2ccc(S(=O)(=O)NCC3CCCO3)cc2)CC1 (stereo not given) | -1.2 | 5.28 | 0.55 | 105% | 104% | 0.51 | -2.15
CCc1ccc(NC(=O)CN(c2ccc3c(c2)OCO3)S(=O)(=O)c2c(C)noc2C)cc1 | -16.8 | -11.4 | 0.12 | 85.5% | 80.5% | 3.38 | 9.54
COc1ccc(OC)c2c1sc(=NC(=O)C(C)C)n2C | -3.95 | 17.4 | -3.34 | 79.2% | 74.1% | 0.575 | 3
COc1ccc(C2CC(=O)C=C(NCC3CCCO3)C2)cc1 (stereo not given) | -10.4 | -1.65 | -0.23 | 96.2% | 100% | 1.43 | 1.32
O=C(O)C1CCCCC1C(=O)NCc1cn2ccccc2n1 (stereo not given) | -16.1 | -10.5 | -1.38 | 110% | 93.7% | 0.43 | 9.11
CCOC(=O)COc1cc2c(C(=O)OCC)c(C)oc2cc1Br | -10 | -2.66 | -2.07 | 89.3% | 89.8% | 1.04 | 12.8
CCOC(=O)CN1CC23C=CC(O2)C(C(=O)Nc2ccc4c(c2)OCO4)C3C1=O (stereo not given) | -0.14 | 3.22 | -1.01 | 107% | 103% | 2.71 | 1.23
Cc1ccc(N2CC(C(=O)Nc3cccc(F)c3)CC2=O)cc1 (stereo not given) | -13.3 | -5.71 | 0.09 | 90.6% | 103% | -0.185 | 8.04
NC(=O)C1(S(=O)(=O)c2ccccc2)CCCCC1 | -0.22 | -4.29 | -1.06 | 97.8% | 96.7% | 1.43 | 4.97
COCCn1c(=O)[nH]c2cc(C(=O)NCC3CCCO3)ccc2c1=O (stereo not given) | -6.33 | -1.18 | -0.04 | 100% | 95.2% | 1.23 | 1.45
CCOC(=O)C1CCN(S(=O)(=O)c2ccc3[nH]c(=O)oc3c2)CC1 | -10 | -5.23 | -1.5 | 97.8% | 91.1% | 0.515 | 2.82
O/N=C(/Cc1ccccn1)c1ccccc1 | -1.64 | 7.06 | -1.19 | 101% | 101% | 1.97 | 0.22
Cc1csc(NC(=O)CSc2nnc(Cn3c(=O)sc4ccccc43)n2-c2ccccc2)n1 | 0.38 | 15.3 | -1.37 | 96% | 96.8% | 2.42 | 6.99
CN(C)/C=N/c1c(C#N)cnn1-c1ccccc1 | -5.88 | -14.5 | -1.11 | 103% | 96.6% | 1.95 | 4.32
C=CCN(c1ccccc1)S(=O)(=O)c1ccc2c(c1)oc(=O)n2C | -15.1 | -18.7 | -2.65 | 98.7% | 87.6% | 2.14 | 3.12
